The source made the active and inactive calls.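 How the source made its calls, unless noted: active means fluorescence slope after compound addition differing from the mean of all tested samples at 99.7% confidence, mostly higher but some lower; inactive means the rest.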
Legend:
[1] = inhibitors of TNFa-induced NFkB p65 translocation, primary screen, imaging, HUVEC, MLSMR starter and 10KST1 sets (AID 438;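 active means inhibition above 20% together with a positive visual image hit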;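 further: compound added about 3h40 before a 20 min TNFalpha stimulation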;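 on inhibition: signal is the nuclear over cytoplasmic p65 intensity ratio per well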); settings: HUVEC TNFa-induced p65 nuclear translocation; cell count: measured here: nuclei count (cytotoxicity indicator), at 2.08 µM; inhibition: at 2 µM, stronger effect = higher value, 0% TNFa-plus-vehicle, 100% no-TNFa wells
[2] = inhibitors of mutant huntingtin aggregation, primary screen, imaging, exon1htt(103Q)mCFP cells, high-content imaging (AID 483;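 active means visual image review flags a hit and inhibition of aggregation exceeds 20%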;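 further: compound exposure lasted 3 days before fixation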;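 on nuclei count: percent of the per-plate median nuclei count of sample wells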); settings: exon1htt(103Q)mCFP cell line, aggregate imaging, at 2 µM; inhibition of aggregation: stronger effect = higher value; nuclei count: measured here: cell count, toxicity
[3] = inhibitors of E-selectin induction by TNFa, primary screen, imaging, HUVEC, immunofluorescence, MLSMR starter and 10KST1 sets (AID 487;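 active means visually confirmed hit in the image check and inhibition above 20%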;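 on inhibition: signal is fraction of cell area covered by stained E-selectin grains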;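 on nuclei count: 100% = median nuclei count of all wells on the same plate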); settings: HUVEC TNFalpha-induced E-selectin immunofluorescence imaging, at 2 µM; inhibition: stronger effect = higher value; nuclei count: measured here: cell number, toxicity
[4] = target: Voltage-gated potassium channel subunit beta-2 (Rattus norvegicus) (UniProt P62483); assay: KvBeta enzyme negative modulators, primary screen, biochemical, NADPH fluorescence (AID 622;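 active means fluorescence slope higher than the sample average by over 3 SD, cut at about -0.22 in these data, passing the limit was not always enough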;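 further: slope of raw intensity against log time taken from 70 to 1610 s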); settings: recombinant KvBeta, 4-cyanobenzaldehyde reduction, at 10 µM, stronger effect = higher value
Sequence of Voltage-gated potassium channel subunit beta-2 (Rattus norvegicus) (P62483 whole entry, looked up): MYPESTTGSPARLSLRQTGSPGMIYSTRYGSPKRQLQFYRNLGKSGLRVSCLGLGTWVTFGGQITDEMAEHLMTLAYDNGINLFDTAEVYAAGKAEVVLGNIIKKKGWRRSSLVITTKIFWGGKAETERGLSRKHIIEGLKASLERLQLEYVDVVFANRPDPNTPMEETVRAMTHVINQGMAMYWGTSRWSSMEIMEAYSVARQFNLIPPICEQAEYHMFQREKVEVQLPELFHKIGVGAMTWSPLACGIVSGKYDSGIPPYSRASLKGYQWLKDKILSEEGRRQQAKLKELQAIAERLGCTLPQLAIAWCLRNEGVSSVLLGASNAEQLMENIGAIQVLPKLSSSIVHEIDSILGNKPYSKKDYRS

[5] = target: Voltage-gated potassium channel subunit beta-2 (Rattus norvegicus) (UniProt P62483); assay: KvBeta positive modulators, primary screen, biochemical, NADPH fluorescence (AID 623;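 active means NADPH fluorescence slope more negative than the mean of all samples by about 3 SD, 99.7% confidence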;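 further: fluorescence intensity change per second fitted from 20 to 320 s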); settings: Recombinant KvBeta, NADPH fluorescence decrease slope, 10 min; at 10 µM; stronger effect = lower value
[6] = target: Muscarinic acetylcholine receptor M4 (Homo sapiens) (UniProt P08173); assay: compounds altering M4/GIRK thallium flux, either direction, primary screen, M4 allosteric agonist project, cell-based, HEK293 M4/GIRK, BTC-AM (AID 625); settings: at 10 µM, actives lie on both sides;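 further: thallium influx through GIRK channels coupled to M4 in HEK293 cells with BTC-AM dye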
Sequence of Muscarinic acetylcholine receptor M4 (Homo sapiens) (P08173 whole entry, looked up): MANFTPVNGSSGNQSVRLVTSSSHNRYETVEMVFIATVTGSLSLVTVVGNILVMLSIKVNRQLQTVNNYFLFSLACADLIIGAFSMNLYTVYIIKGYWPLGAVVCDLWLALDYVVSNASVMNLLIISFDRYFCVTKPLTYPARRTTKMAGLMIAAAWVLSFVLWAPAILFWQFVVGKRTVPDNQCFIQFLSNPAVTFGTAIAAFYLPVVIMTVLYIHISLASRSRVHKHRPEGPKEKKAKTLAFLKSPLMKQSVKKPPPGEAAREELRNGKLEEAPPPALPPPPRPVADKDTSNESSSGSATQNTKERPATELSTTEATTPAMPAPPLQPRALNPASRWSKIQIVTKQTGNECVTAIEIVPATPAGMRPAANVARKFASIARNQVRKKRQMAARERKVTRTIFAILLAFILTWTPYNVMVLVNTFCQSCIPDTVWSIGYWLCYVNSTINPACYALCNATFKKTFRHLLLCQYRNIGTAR
In short: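 Assay system: HEK293 cells with M4 receptor and GIRK channels / Controls: carbachol and DMSO controls / Schedule: 1 h dye loading, 2 min kinetic read / Technique: kinetic fluorescence with BTC-AM dye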

[7] = inhibitors of Sendai virus-induced IRF3 signaling, primary screen, TLR/RLR signaling modifier project, cell-based, Sendai virus stimulus, luciferase, 10K MLSCN set (AID 602276;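 active means inhibition at or above 50% at 10 µM; inactive means inhibition below 50%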;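 further: firefly luciferase from ISG56 promoter only with Renilla not read in this screen; 0% = Sendai virus plus DMSO and 100% = medium plus DMSO without virus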); settings: HEK293 RL24 IRF3 luciferase reporter, at 10 µM, stronger effect = higher value
[8] = inhibitors of poly I:C-induced TLR3 signaling, primary screen, cell-based, poly I:C stimulus, luciferase, 10K MLSCN set (AID 602277;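 active means inhibition of the reporter signal at or above 50%; inactive means inhibition below 50%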); settings: HEK293-TLR3 RL24 IRF3 luciferase reporter, at 10 µM, stronger effect = higher value

CCSc1oc(-c2ccco2)nc1S(=O)(=O)c1ccccc1
cell count [1]: 584 | inhibition [1]: -7.9% (inactive) | inhibition of aggregation [2]: -18% (inactive) | nuclei count [2]: 107% | inhibition [3]: 4.3% (inactive) | nuclei count [3]: 105% | fluorescence slope [4]: -0.316 (inactive) | NADPH fluorescence slope [5]: -2.1e-05 (inactive) | fluorescence slope [6]: 0.00508 (inactive) | inhibition [7]: -7.74% (inactive) | inhibition [8]: -0.253% (inactive)

CC(C(=O)NCCCN1CCOCC1)n1cccc1C(=O)c1ccccc1 (centres undefined)
cell count [1]: 572 | inhibition [1]: 2.7% (inactive) | inhibition of aggregation [2]: -8.2% (inactive) | nuclei count [2]: 104% | inhibition [3]: -1.5% (inactive) | nuclei count [3]: 94.2% | fluorescence slope [4]: -0.549 (inactive) | NADPH fluorescence slope [5]: -3.4e-05 (inactive) | fluorescence slope [6]: 0.00579 (inactive) | inhibition [7]: 17.2% (inactive) | inhibition [8]: 17% (inactive)

COc1ccc(OCC(=O)N2CCN(C(=O)c3cccs3)CC2)cc1
cell count [1]: 365 | inhibition [1]: -7% (inactive) | inhibition of aggregation [2]: -31.2% (inactive) | nuclei count [2]: 89% | inhibition [3]: -51.4% (inactive) | nuclei count [3]: 124% | fluorescence slope [4]: -0.57 (inactive) | NADPH fluorescence slope [5]: -5.4e-05 (inactive) | fluorescence slope [6]: 0.00633 (inactive) | inhibition [7]: 21.2% (inactive) | inhibition [8]: 17.7% (inactive)

CC1(C)CC(=O)c2cc(OCC(=O)NCCCN3CCN(c4ccccc4F)CC3)ccc2O1
cell count [1]: 398 | inhibition [1]: 5.8% (inactive) | inhibition of aggregation [2]: -2% (inactive) | nuclei count [2]: 91.6% | inhibition [3]: -156% (inactive) | nuclei count [3]: 103% | fluorescence slope [4]: -0.366 (inactive) | NADPH fluorescence slope [5]: 3e-05 (inactive) | fluorescence slope [6]: 0.00645 (inactive) | inhibition [7]: 9.74% (inactive) | inhibition [8]: 2.15% (inactive)

Cc1cc(C)cc(N2CCCn3c2nc2c3c(=O)n(CCN3CCOCC3)c(=O)n2C)c1
cell count [1]: 390 | inhibition [1]: 3.3% (inactive) | inhibition of aggregation [2]: 0.7% (inactive) | nuclei count [2]: 108% | inhibition [3]: 27.6% (inactive) | nuclei count [3]: 103% | fluorescence slope [4]: -0.388 (inactive) | NADPH fluorescence slope [5]: 6.6e-05 (inactive) | fluorescence slope [6]: 0.00574 (inactive) | inhibition [7]: 18.5% (inactive) | inhibition [8]: 34.4% (inactive)

Cc1noc(C)c1S(=O)(=O)NCCN1CCN(c2ccccc2)CC1
cell count [1]: 413 | inhibition [1]: -5.2% (inactive) | inhibition of aggregation [2]: -8.9% (inactive) | nuclei count [2]: 118% | inhibition [3]: -42.6% (inactive) | nuclei count [3]: 141% | fluorescence slope [4]: -0.546 (inactive) | NADPH fluorescence slope [5]: 4.8e-05 (inactive) | fluorescence slope [6]: 0.0066 (inactive) | inhibition [7]: 12.9% (inactive) | inhibition [8]: 20.2% (inactive)

O=C(NCc1ccc(Cl)cc1)c1ccc(COCC(F)(F)F)o1
cell count [1]: 702 | inhibition [1]: -3.9% (inactive) | inhibition of aggregation [2]: -3.7% (inactive) | nuclei count [2]: 91.3% | inhibition [3]: -28.9% (inactive) | nuclei count [3]: 101% | fluorescence slope [4]: -0.421 (inactive) | NADPH fluorescence slope [5]: -0.00041 (inactive) | fluorescence slope [6]: 0.00521 (inactive) | inhibition [7]: -1.43% (inactive) | inhibition [8]: -15.5% (inactive)

CCCCC(c1nnnn1C1CCCC1)N1CCN(C2CCCCC2)CC1 (centres undefined)
cell count [1]: 625 | inhibition [1]: -40.8% (inactive) | inhibition of aggregation [2]: -12% (inactive) | nuclei count [2]: 100% | inhibition [3]: -57.4% (inactive) | nuclei count [3]: 111% | fluorescence slope [4]: -0.314 (inactive) | NADPH fluorescence slope [5]: -3.5e-05 (inactive) | fluorescence slope [6]: 0.00481 (inactive) | inhibition [7]: 10% (inactive) | inhibition [8]: 39.4% (inactive)

Cc1cc(NS(=O)(=O)c2ccccc2)n(-c2ccccc2)n1
cell count [1]: 395 | inhibition [1]: 10.8% (inactive) | inhibition of aggregation [2]: -18.2% (inactive) | nuclei count [2]: 94.7% | inhibition [3]: -59.1% (inactive) | nuclei count [3]: 106% | fluorescence slope [4]: -0.544 (inactive) | NADPH fluorescence slope [5]: -4.8e-05 (inactive) | fluorescence slope [6]: 0.00508 (inactive) | inhibition [7]: -0.656% (inactive) | inhibition [8]: 28% (inactive)

O=C1CC(c2ccco2)CC(O)=C1C=NCC1NCCc2ccccc21 (centres undefined)
cell count [1]: 330 | inhibition [1]: -2.8% (inactive) | inhibition of aggregation [2]: 5.8% (inactive) | nuclei count [2]: 94.2% | inhibition [3]: -123% (inactive) | nuclei count [3]: 125% | fluorescence slope [4]: -0.511 (inactive) | NADPH fluorescence slope [5]: 2.1e-05 (inactive) | fluorescence slope [6]: 0.00572 (inactive) | inhibition [7]: 17.9% (inactive) | inhibition [8]: 27.2% (inactive)

O=C(CN1CCN(C(=O)c2ccccc2)CC1)Nc1ncc(Br)cc1Br
cell count [1]: 622 | inhibition [1]: 7.6% (inactive) | inhibition of aggregation [2]: -6.8% (inactive) | nuclei count [2]: 95.9% | inhibition [3]: 2.6% (inactive) | nuclei count [3]: 99.9% | fluorescence slope [4]: -0.45 (inactive) | NADPH fluorescence slope [5]: 3.1e-05 (inactive) | fluorescence slope [6]: 0.00598 (inactive) | inhibition [7]: -7.57% (inactive) | inhibition [8]: 5.71% (inactive)

COCCSc1ccccc1C(=O)Nc1cc(C)on1
cell count [1]: 587 | inhibition [1]: 3.3% (inactive) | inhibition of aggregation [2]: -4.3% (inactive) | nuclei count [2]: 92.3% | inhibition [3]: 22.8% (inactive) | nuclei count [3]: 90.6% | fluorescence slope [4]: -0.568 (inactive) | NADPH fluorescence slope [5]: -2.5e-05 (inactive) | fluorescence slope [6]: 0.00516 (inactive) | inhibition [7]: 14.3% (inactive) | inhibition [8]: 20.9% (inactive)

COc1cccc(-c2cc(C(=O)Nc3cc(C)n(Cc4ccc(Cl)cc4)n3)no2)c1
cell count [1]: 498 | inhibition [1]: -5.7% (inactive) | inhibition of aggregation [2]: 10.2% (inactive) | nuclei count [2]: 100% | inhibition [3]: 38.9% (inactive) | nuclei count [3]: 100% | fluorescence slope [4]: -0.211 (inactive) | NADPH fluorescence slope [5]: -2.5e-05 (inactive) | fluorescence slope [6]: 0.0105 (inactive) | inhibition [7]: 18.7% (inactive) | inhibition [8]: -60.3% (inactive)

O=C(Cc1c(O)c2ccccc2[nH]c1=O)NCc1ccc(F)cc1
cell count [1]: 251 | inhibition [1]: 4.3% (inactive) | inhibition of aggregation [2]: 18.1% (inactive) | nuclei count [2]: 61.3% | inhibition [3]: -25.6% (inactive) | nuclei count [3]: 115% | fluorescence slope [4]: -0.544 (inactive) | NADPH fluorescence slope [5]: -2e-05 (inactive) | fluorescence slope [6]: 0.00681 (inactive) | inhibition [7]: 20.7% (inactive) | inhibition [8]: 24.8% (inactive)

— PubChem BioAssay
